# Screens as filed in PubChem.
# TNAP inh hi DEA – inhibitors of human TNAP at high phosphate acceptor concentration. purified TNAP, CDP-star luminescence, 1 M DEA. 200,000 compounds, 0.03% hits. P05186. AID 1135. inhibition, % at 20 µM;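 active = over 50% inhibition of tissue-nonspecific alkaline phosphatase at 20 µM in the single-dose screen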;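 also: plate controls were DMSO wells for no effect and EDTA-quenched wells as full inhibition for full effect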
# Target sequence (P05186 whole entry, looked up): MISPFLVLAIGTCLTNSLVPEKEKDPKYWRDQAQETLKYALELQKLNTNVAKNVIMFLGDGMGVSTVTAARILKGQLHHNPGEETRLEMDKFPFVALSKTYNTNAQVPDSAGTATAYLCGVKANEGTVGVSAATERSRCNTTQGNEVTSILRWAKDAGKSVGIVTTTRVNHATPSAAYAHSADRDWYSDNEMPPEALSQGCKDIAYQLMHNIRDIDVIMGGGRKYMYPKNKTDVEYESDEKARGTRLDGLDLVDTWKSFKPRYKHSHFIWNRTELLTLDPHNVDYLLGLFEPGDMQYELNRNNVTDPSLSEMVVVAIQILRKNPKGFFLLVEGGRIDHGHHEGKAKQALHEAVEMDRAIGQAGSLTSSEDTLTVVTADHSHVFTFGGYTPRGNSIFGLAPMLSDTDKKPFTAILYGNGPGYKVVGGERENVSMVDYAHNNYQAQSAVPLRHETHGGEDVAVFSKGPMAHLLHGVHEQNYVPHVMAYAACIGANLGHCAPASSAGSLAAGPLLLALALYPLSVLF
# HCT116 bCat-KO – beta-catenin-lacking colon tumor cell growth suppression; HCT116 beta-catenin knockout viability, CellTiter-Glo, 60 h; hits give low values; viability, % at 10 µM; 140,000 compounds, 1.5% hits;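 active = viability at or under a set limit, the compound median less 4 SD, cut at about 6% in these data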;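 also: 0% = Hyamine 1622 control at 20 µM and 100% = untreated cell control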
# TNAP inh no acc – inhibitors of human TNAP without phosphate acceptor; 200,000 compounds, 0.26% hits; P05186; inhibition, % at 20 µM; purified TNAP, CDP-star luminescence, 30 min;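 active = tissue-nonspecific alkaline phosphatase inhibition above about 50% at 20 µM in the single-dose screen, limit read from the data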;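 also: 0% = DMSO negative control and 100% = EDTA positive control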
# TNAP act hi DEA – increases human TNAP activity under high phosphate acceptor concentration; P05186; purified TNAP, CDP-star luminescence, 1 M DEA, 30 min; hits give high values; 0 = EDTA background, 1 = DMSO-only activity; activation factor at 20 µM; 200,000 tested, under 10 active;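 active = activation factor at least 2 at 20 µM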
#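 Measured by: Luminescent substrate turnover signal | Test system: Human TNAP | Input: TNAP 1/800 final | Dosing: 20 µM single point | Schedule: 30 min, room temperature | Controls: EDTA wells as negative control, DMSO wells as positive control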
# L major viab – inhibitors of Leishmania major promastigote growth; Leishmania major promastigotes, resazurin fluorescence viability; inhibition, % at 10 µM; 200,000 compounds, 9% hits; AID 1063; in the data active = inhibition above about 50%;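 also: promastigotes grown with compound for 44 hours at 28 °C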
# HCT116 PTEN-null – growth suppressors of cells with PTEN tumor suppressor deletion | HCT116 PTEN-null viability, CellTiter-Glo, 60 h; hits give low values | viability, % at 10 µM | 140,000 compounds, 1.2% hits | AID 827;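 active = viability at or below a set limit, 4 SD under the median of all tested compounds, cut at about 3.7% in these data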;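 also: PTEN knockout HCT116 line with beta catenin targeted HCT116 as companion control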
# The depositor's hits bear a star; . = no result shown. The list is not random: actives were taken first. Their share in the collection is about 9.6%.
SMILES,TNAP inh hi DEA,HCT116 bCat-KO,TNAP inh no acc,TNAP act hi DEA,L major viab,HCT116 PTEN-null
CCOC(=O)C(Oc1ccc2c(-c3ccccc3)cc(=O)oc2c1)c1ccccc1 (stereo unspecified),1.5,72.3,-15.4,1,78.4*,73.3
CC(C)OCCCN1C(=O)c2[nH]nc(-c3ccccc3O)c2C1c1cccc(Cl)c1 (stereo unspecified),-2.5,40.4,-10.3,1,70.3*,18.8
O=[N+]([O-])c1cc(-c2nc(-c3ccncc3)no2)cc([N+](=O)[O-])c1,0.8,47.4,-6.4,1,94.4*,46.0
Cc1nn(C)cc1C1Nc2ccccc2C(=O)N1O (stereo unspecified),-1.8,101.4,-9.7,1,-1.9,103.3
O=C(NCc1ccco1)/C(=C\c1cccnc1)NC(=O)c1ccccc1F,-2.0,100.7,-2.8,1,52.6*,103.8
CCC(C)(C)NC(=O)c1ccc(S(=O)(=O)N(C)c2ccccc2OC)cc1,-7.3,101.7,-8.0,1.1,38.0,109.7
CCOC(=O)CNC(=O)c1cc(-c2ccccn2)nc2c(C)c(Cl)ccc12,-5.2,.,-4.2,1.1,1.4,.
N=c1n(CCN2CCCC2)c2ccccc2n1CC(O)c1ccco1 (stereo unspecified),-1.1,92.4,-8.7,1,-2.0,86.0
COc1cc(NC(=O)Cn2nnc(-c3ccccc3N)n2)cc(OC)c1,-7.6,96.6,4.6,1.1,55.2*,90.9
CCOc1ccc(NC(=O)c2cc3cc4ccc(C)cc4nc3o2)cc1,-5.0,.,-7.5,1.1,1.6,.
CC(C)CCn1c(O)c(N=NC(=O)Cn2ccc(C(F)(F)F)n2)c2ccccc21,4.8,100.4,-4.8,1,52.1*,95.0
CCN(CC)C1=CC(=[N+]2CCCC2)CC(C)(C)C1,-0.6,20.8,-6.7,1,99.7*,28.4
COc1ccc(C(=O)NCc2nnc(SCC(=O)Nc3ccc4c(c3)OCO4)o2)cc1,-8.0,.,-14.5,1.1,-3.7,.
Cc1sc2nc(C(C)C)nc(SCC(=O)N3c4ccccc4CC3C)c2c1C (stereo unspecified),-2.9,47.7,-7.1,1,94.0*,43.6
COc1ccc(C2=NN(C(=S)Nc3ccccc3)C(c3ccccc3)C2)cc1 (stereo unspecified),-5.7,83.3,-9.1,1.1,96.0*,80.6
CC(C)(C)C(=O)Nc1ccc(C(=O)N/N=C/c2ccccc2OC(=O)c2ccccc2)cc1,-1.9,19.3,-19.7,1,49.7,24.8
C=CCn1c(=O)c2ccc(C(=O)NCc3ccccc3)cc2n(Cc2ccccc2Cl)c1=O,-8.2,95.0,-5.3,1.1,56.0*,96.2
Cc1cc2cc(CN(CC3CCCO3)C(=S)Nc3ccccc3)c(=O)[nH]c2cc1C (stereo unspecified),-3.5,35.5,-3.6,1,67.6*,23.9
COc1ccc(-c2cc(C(F)(F)F)nc(S(=O)(=O)CCCC(=O)Nc3cccnc3Cl)n2)cc1OC,-2.5,.,-9.6,1,81.6*,.
CCC(CC)C(=O)Nc1ccc(Cl)c(Cl)c1,-7.7,86.7,-15.5,1.1,3.9,75.0
COc1cc(CN2CCC(C(=O)N3CCCC(C)C3)CC2)cc(Br)c1O (stereo unspecified),-7.6,80.5,-6.8,1.1,75.6*,96.5
COc1ccc(C(=O)N2CCN(C(=O)Cc3ccccc3)CC2)cc1,2.0,.,11.9,1,-8.0,.
CCn1c2ccccc2c2nnc(SCC(=O)NC3CCS(=O)(=O)C3)nc21 (stereo unspecified),1.3,97.2,-1.5,1,1.5,88.3
CC(C)(C)NC(=O)COc1ccc(CNCc2cccs2)cc1,-5.1,87.8,-12.1,1.1,76.7*,90.6
CCCNc1cc(C)oc(=O)c1C(=O)CC,-6.7,.,-2.8,1.1,2.3,.
SMILES,TNAP inh hi DEA,HCT116 bCat-KO,TNAP inh no acc,TNAP act hi DEA,L major viab,HCT116 PTEN-null
CC(C)[C@H](NC(=O)c1ccc(C(C)(C)C)cc1)C(=O)Nc1nnc(C2CC2)s1,-6.9,94.5,-7.4,1.1,83.5*,86.4
Cc1ccc(COc2ccc(/C=N/O)cc2)cc1,-9.8,105.8,-14.0,1.1,58.1*,98.1
Cc1ccc(S(=O)(=O)N2CCN(C(=O)c3ccccc3)CC2)c(C)c1NS(C)(=O)=O,-6.8,.,-11.3,1.1,-7.0,.
Cc1nn(-c2ccccc2)c(C)c1/C=C/C(=O)OCC(=O)N(C)C1CCS(=O)(=O)C1 (stereo unspecified),-4.8,.,-9.1,1,14.3,.
Fc1ccc(-n2nnnc2-c2ccccc2Cl)cc1,-5.0,.,-9.6,1.1,-0.1,.
CC(C)N1C(=O)CCN(C=O)c2ccccc21,1.1,.,-10.0,1,2.4,.
O=C(NCCCN1CCCC1=O)c1ccccc1NS(=O)(=O)c1ccc(Br)cc1,-3.8,95.3,-8.7,1,-4.9,100.2
COc1cc(SC)ccc1C(=O)NCCOc1ccc(F)cc1,-8.2,100.2,-8.6,1.1,57.8*,97.5
Cc1[nH]n(-c2ccc([N+](=O)[O-])cc2)c(=O)c1C=NCCc1c(C)[nH]c2ccccc12,-2.2,60.7,3.4,1,20.8,59.6
COCCNC(=O)c1c(N)n(CCC2=CCCCC2)c2nc3ccccc3nc12,-7.8,67.4,-18.8,1.1,100.2*,50.5
O=c1[nH]c(Nc2nc3ccccc3o2)nc2c1CCCC2,-8.8,3.3*,-192.4,1.1,95.3*,2.8*
CCCCNC(=S)Nc1cc([N+](=O)[O-])ccc1C,0.6,85.3,-1.4,1,74.2*,87.2
CCOC(=O)c1ccc(-n2c(CN3CCC(O)CC3)nc3ccc([N+](=O)[O-])cc3c2=O)cc1,-2.5,.,0.5,1,16.1,.
CCCCOC(=O)c1ccc(NC(=O)CSc2nnnn2C)cc1,-4.6,.,-10.0,1,-5.5,.
OC(CN1CCN(Cc2ccccc2)CC1)Cn1c2ccccc2c2ccccc21 (stereo unspecified),-2.7,27.6,-13.5,1,80.6*,19.4
O=C(c1cccc(F)c1)N1CCN(CC2CC3C=CC2C3)CC1 (stereo unspecified),-4.1,95.1,-12.2,1,85.5*,98.9
CC(C)Cn1c(N)c(C(=O)CSc2nc3ccccc3c(=O)n2CCCN2CCOCC2)c(=O)n(C)c1=O,-7.3,.,-4.5,1.1,19.7,.
OC(CSc1ccc(F)cc1)CN1CCN(c2ccccc2)CC1 (stereo unspecified),-7.4,.,3.0,1.1,68.3*,.
CC(C)(C)c1cnnn1-c1ccc(C=O)cc1,-1.6,82.2,-9.5,1,2.5,83.4
O=Nc1c(-c2ccccc2)cc2ccccn12,17.5,.,13.2,0.8,7.5,.
CCC1CCC2(CC1)NC(=O)N(CC(=O)Nc1cc(C)on1)C2=O (stereo unspecified),-7.6,100.2,-14.7,1.1,62.3*,94.7
COc1ccc(C(c2nnnn2C2CCCCC2)N2CCN(c3ccccc3)CC2)cc1 (stereo unspecified),-6.3,.,-8.2,1.1,84.0*,.
c1csc(COc2ccccc2CNC2CCCCC2)c1,-0.3,57.5,-16.3,1,80.7*,60.7
Oc1nc(Nc2cccc(Cl)c2)sc1/C=C1\C=Nc2ccccc21,-1.6,69.9,-24.9,1,-2.8,67.7
